In ChEMBL document CHEMBL1140046, “Novel and potent inhibitors of 5-lipoxygenase product synthesis based on the structure of pirinixic acid” (J Med Chem, 2008) one finds Activity and IC50 data, which are given here for 28 compounds.

Test [1] concerns the target T1, Polyunsaturated fatty acid 5-lipoxygenase (Homo sapiens) (UniProt P09917).
T1 sequence (whole entry): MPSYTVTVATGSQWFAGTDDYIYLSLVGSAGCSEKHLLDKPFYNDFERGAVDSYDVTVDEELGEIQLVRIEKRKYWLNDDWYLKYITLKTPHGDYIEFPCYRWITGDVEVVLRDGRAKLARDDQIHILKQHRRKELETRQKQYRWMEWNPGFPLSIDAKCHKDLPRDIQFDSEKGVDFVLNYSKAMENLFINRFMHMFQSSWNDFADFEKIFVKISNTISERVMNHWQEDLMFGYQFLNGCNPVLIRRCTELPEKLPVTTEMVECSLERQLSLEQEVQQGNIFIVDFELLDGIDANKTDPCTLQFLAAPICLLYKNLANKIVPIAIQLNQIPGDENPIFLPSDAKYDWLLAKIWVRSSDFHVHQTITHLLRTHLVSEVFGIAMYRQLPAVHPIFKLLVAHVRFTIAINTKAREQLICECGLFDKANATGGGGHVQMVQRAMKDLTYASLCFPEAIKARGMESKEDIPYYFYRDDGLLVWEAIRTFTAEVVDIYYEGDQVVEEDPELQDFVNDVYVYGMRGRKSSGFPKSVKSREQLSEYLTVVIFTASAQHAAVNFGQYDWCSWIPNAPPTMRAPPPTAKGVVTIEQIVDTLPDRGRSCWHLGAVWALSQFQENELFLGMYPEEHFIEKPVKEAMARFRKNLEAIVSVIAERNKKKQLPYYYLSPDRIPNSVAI
Nature of the test: Inhibition of 5-lipoxygenase in human intact polymorphonuclear leukocytes assessed as suppression of A23187-induced product formation at 10 uM. The arrangement: scale not given: the % may be the effect or the level left. The essentials:
(§1)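 Human PMNL were isolated from donor venous blood by dextran sedimentation, Nycoprep centrifugation and hypotonic lysis. 5 × 10^6 cells in 1 mL PBS pH 7.4 with 1 mg/mL glucose and 1 mM CaCl2 were preincubated 15 min at RT. Stimulation was with 2.5 µM A23187 plus 20 µM AA for 10 min at 37 °C. Methanol stop, PGB1 internal standard, HPLC of LTB4, its all-trans isomers and 5-H(P)ETE.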

Test [2] deals with T1, Polyunsaturated fatty acid 5-lipoxygenase (Homo sapiens). Kind of test: Inhibition of 5-lipoxygenase in human intact polymorphonuclear leukocytes assessed as suppression of A23187-induced product formation at 1 uM. The arrangement: scale not given: the % may be the effect or the level left. In a few lines:
as §1

Test [3] has the same target. Kind of test: Inhibition of human recombinant 5-lipoxygenase expressed in Escherichia coli MV1190 assessed as suppression of CaCl2/arachidonic acid-induced product formation at 1 uM. Set-up: scale not given: the % may be the effect or the level left.
Test [4] deals with T2, Polyunsaturated fatty acid 5-lipoxygenase (Homo sapiens, UniProt P09917).
T2 sequence (P09917 whole entry): T1 sequence (whole entry)
Nature of the test: Inhibition of 5-lipoxygenase in human intact polymorphonuclear leukocytes assessed as suppression of A23187-induced product formation. In a few lines:
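Same PMNL assay: 15 min RT preincubation, then 2.5 µM A23187 plus 20 µM exogenous AA for 10 min at 37 °C. HPLC read-out as ng 5-LO products per 10^6 cells. IC50 approximated by linear interpolation around 50% activity from 4-5 concentrations; mean ± SE, n = 3-5.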

For test [5], the target named is T1, Polyunsaturated fatty acid 5-lipoxygenase (Homo sapiens). Nature of the test: Inhibition of human recombinant 5-lipoxygenase expressed in Escherichia coli MV1190 assessed as suppression of CaCl2/arachidonic acid-induced product formation at 30 uM. The arrangement: scale not given: the % may be the effect or the level left.
The target of test [6] is T2, Polyunsaturated fatty acid 5-lipoxygenase. Kind of test: Inhibition of human recombinant 5-lipoxygenase expressed in Escherichia coli MV1190 assessed as suppression of CaCl2/arachidonic acid-induced product formation.

Each structure is given as a SMILES string. Active and inactive are the calls of the source. The rule behind the calls is not given here.

For the compound `CCOC(=O)CSc1nc(Cl)cc(Oc2ccc3ncccc3c2)n1`, the Activity in test [1] amounted to 77.6%. In addition, in test [2], the result was inactive.

For `CC(=O)N(O)C/C=C/c1cccc(Oc2ccccc2)c1`, the Activity in test [3] stood at 10.8%; in test [2] it was 3.3%.

Usually IC50 stands for the concentration needed to halve the response being measured. For the compound `CCCCC(Sc1nc(Cl)cc(Nc2ccc3ncccc3c2)n1)C(=O)OCC` (configuration not stated), the figures for the Activity in test [1] and in test [2] were 1.6% and 51.8%, respectively. For the same compound, in test [4], the half-inhibitory concentration (IC50) turned out to be 1100 nM.

As to `CCOC(=O)C(Sc1nc(Cl)cc(Nc2cccc(C)c2C)n1)c1ccccc1` (configuration not stated), the Activity in test [1] was determined as 18.7%; in test [2], 53.1%. For the same compound, the half-inhibitory concentration (IC50) in test [4] stood at 1800 nM.

In the case of `CCCCC(Sc1nc(Cl)cc(Nc2ccc3ncccc3c2)n1)C(=O)O` (configuration not stated), in test [1], the Activity came out at 50%. Also, the result in test [2] was inactive.

For the compound `Cc1cccc(Nc2cc(Cl)nc(SC(C(=O)O)c3ccccc3)n2)c1C` (configuration not stated), the outcome in test [1] and in test [2] was inactive.

On to `CCOC(=O)C(C)Sc1nc(Cl)cc(Nc2ccc3ncccc3c2)n1` (configuration not stated), for which the Activity in test [1] is 12%. In addition, in test [2], the outcome was inactive.

With `CCCCCCC(Sc1nc(Cl)cc(Nc2cccc(C)c2C)n1)C(=O)OCC` (configuration not stated), the Activity in test [1] came to 30.5%; in test [2], 84.9%.

As for `CCCCCCC(Sc1nc(Cl)cc(Oc2ccc3ncccc3c2)n1)C(=O)O` (configuration not stated), the Activity in test [1] turned out to be 10.7%; in test [3], 93.7%; in test [2], 91.4%; in test [5], 72.6%.

For `CCCCCCC(Sc1nc(Cl)cc(Nc2ccc3ncccc3c2)n1)C(=O)O` (configuration not stated), the IC50 in test [6] came to 34 µM. For the same compound, the Activity in test [1] amounted to 20.1%; in test [3] it was 95.4%; in test [5], 52.7%. For the same compound, the result in test [2] was inactive.

For `CCOC(=O)C(C)Sc1nc(Cl)cc(Nc2cccc(C)c2C)n1` (configuration not stated), in test [1], the Activity stood at 22.8%. Further, in test [2], the outcome was inactive.

In the case of `O=C(O)CSc1nc(Cl)cc(Nc2ccc3ncccc3c2)n1`, the result in test [1] and in test [2] was inactive.

For the compound `Cc1cccc(Nc2cc(Cl)nc(SCC(=O)O)n2)c1C`, the result in test [1] and in test [2] was inactive.

For the compound `CCCCCCC(Sc1nc(Cl)cc(NCc2ccc3ncccc3c2)n1)C(=O)O` (configuration not stated), the half-inhibitory concentration (IC50) in test [6] amounted to 31 µM. In addition, the Activity was 26.7% in test [1], 95.6% in test [3], 87.6% in test [2] and 51% in test [5].

Consider `CC(Sc1nc(Cl)cc(Nc2ccc3ncccc3c2)n1)C(=O)O` (configuration not stated), for which the outcome in test [1] and in test [2] was inactive.

As to `O=C(O)CSc1nc(Cl)cc(Nc2cccc3c2CCC3)n1`, the values for the Activity in test [1] and in test [2] were 14.5% and 71.1%, respectively. Besides, in test [4], the half-inhibitory concentration (IC50) is 3900 nM.

For `CCCCCCC(Sc1nc(Cl)cc(NCc2ccc3ncccc3c2)n1)C(=O)OCC` (configuration not stated), the figures for the half-maximal inhibitory concentration (IC50) in test [6] and in test [4] were 37 µM and 1400 nM, respectively. Also, the Activity is 11.4% in test [1], 70.7% in test [3], 57.4% in test [2] and 56% in test [5].

On to `O=C(O)CSc1nc(Cl)cc(Oc2ccc3ncccc3c2)n1`, for which the result in test [1] and in test [2] was inactive.

With `CCOC(=O)CSc1nc(Cl)cc(OCc2ccc3ncccc3c2)n1`, the Activity came out at 3.9% in test [1] and 80% in test [2].

`CCOC(=O)CSc1nc(Cl)cc(Nc2cccc3c2CCC3)n1`: the Activity was 8.9% in test [1] and 65.2% in test [2]. The IC50 in test [4] stood at 3200 nM.

Take `CCOC(=O)CSc1nc(Cl)cc(Nc2ccc3ncccc3c2)n1`: the Activity in test [1] amounted to 12.3%; in test [2], 86.3%. For the same compound, in test [4], the half-maximal inhibitory concentration (IC50) was determined as 2600 nM.

In the case of `CCOC(=O)CSc1nc(Cl)cc(Nc2cccc(C)c2C)n1`, the values for the Activity in test [1] and in test [2] were 77.7% and 76.9%, respectively.

For the compound `CCCCCCC(Sc1nc(Cl)cc(Oc2ccc3ncccc3c2)n1)C(=O)OCC` (configuration not stated), the Activity worked out at 4.5% in test [1], 79.1% in test [3], 67.4% in test [2] and 59.2% in test [5]. For the same compound, the half-inhibitory concentration (IC50) in test [4] is 1700 nM.

In the case of `CCCCCCC(Sc1nc(Cl)cc(Nc2cccc(C)c2C)n1)C(=O)O` (configuration not stated), the Activity in test [1] amounted to 28.9%; in test [2], 64.3%. Besides, in test [4], the IC50 was 4100 nM.

For `Cc1cccc(Nc2cc(Cl)nc(SC(C)C(=O)O)n2)c1C` (configuration not stated), the outcome in test [1] and in test [2] was inactive.

Turning to `CCCCCCC(Sc1nc(Cl)cc(Nc2ccc3ncccc3c2)n1)C(=O)OCC` (configuration not stated), the results for the IC50 in test [6] and in test [4] were 19 µM and 600 nM, respectively. Moreover, the Activity worked out at 4% in test [1], 68.2% in test [3], 27.9% in test [2] and 43.8% in test [5].

As to `O=C(O)C(Sc1nc(Cl)cc(Nc2ccc3ncccc3c2)n1)c1ccccc1` (configuration not stated), in test [1], the Activity worked out at 69.1%. Further, in test [2], the outcome was inactive.

In the case of `CCOC(=O)C(Sc1nc(Cl)cc(Nc2ccc3ncccc3c2)n1)c1ccccc1` (configuration not stated), the results for the Activity in test [1] and in test [2] were 3.5% and 52.7%, respectively. The IC50 in test [4] is 1200 nM.
